Test results reported in ChEMBL document CHEMBL3774328, “Optimization by Molecular Fine Tuning of Dihydro-β-agarofuran Sesquiterpenoids as Reversers of P-Glycoprotein-Mediated Multidrug Resistance” (J Med Chem, 2016).
pKi: −log10 of the molar value.

Experiments:
[1] = Intrinsic cytotoxicity against mouse NIH/3T3 cells transfected with human MDR1 by MTT assay; assay type: ADME, cell-based, NIH3T3
Procedure, shortened: (§1)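 Intrinsic cytotoxicity was measured by MTT in parental NIH-3T3 and MDR1-G185 cells. CC50 came from a four-parameter logistic fit. The top tested concentration was 60 μM, limited by DMSO toxicity, and growth at 60 μM is given as % of untreated control. Mean ± SD of three independent experiments in duplicate.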

[2] = Intrinsic cytotoxicity against mouse NIH/3T3 cells transfected with human MDR1 assessed as cell growth at 60 uM by MTT assay; assay type: ADME, cell-based, NIH3T3; conditions: read-out: Activity; procedure, shortened: as §1
[3] = molecular target: T1, ATP-dependent translocase ABCB1 (Homo sapiens, UniProt P08183); assay: Inhibition of human MDR1 expressed in mouse NIH/3T3 cells assessed as reduction in daunomycin IC50 at 3 uM by MTT assay; assay type: cell-based; conditions: nih3t3, 3 µM
T1 sequence (P08183 whole entry): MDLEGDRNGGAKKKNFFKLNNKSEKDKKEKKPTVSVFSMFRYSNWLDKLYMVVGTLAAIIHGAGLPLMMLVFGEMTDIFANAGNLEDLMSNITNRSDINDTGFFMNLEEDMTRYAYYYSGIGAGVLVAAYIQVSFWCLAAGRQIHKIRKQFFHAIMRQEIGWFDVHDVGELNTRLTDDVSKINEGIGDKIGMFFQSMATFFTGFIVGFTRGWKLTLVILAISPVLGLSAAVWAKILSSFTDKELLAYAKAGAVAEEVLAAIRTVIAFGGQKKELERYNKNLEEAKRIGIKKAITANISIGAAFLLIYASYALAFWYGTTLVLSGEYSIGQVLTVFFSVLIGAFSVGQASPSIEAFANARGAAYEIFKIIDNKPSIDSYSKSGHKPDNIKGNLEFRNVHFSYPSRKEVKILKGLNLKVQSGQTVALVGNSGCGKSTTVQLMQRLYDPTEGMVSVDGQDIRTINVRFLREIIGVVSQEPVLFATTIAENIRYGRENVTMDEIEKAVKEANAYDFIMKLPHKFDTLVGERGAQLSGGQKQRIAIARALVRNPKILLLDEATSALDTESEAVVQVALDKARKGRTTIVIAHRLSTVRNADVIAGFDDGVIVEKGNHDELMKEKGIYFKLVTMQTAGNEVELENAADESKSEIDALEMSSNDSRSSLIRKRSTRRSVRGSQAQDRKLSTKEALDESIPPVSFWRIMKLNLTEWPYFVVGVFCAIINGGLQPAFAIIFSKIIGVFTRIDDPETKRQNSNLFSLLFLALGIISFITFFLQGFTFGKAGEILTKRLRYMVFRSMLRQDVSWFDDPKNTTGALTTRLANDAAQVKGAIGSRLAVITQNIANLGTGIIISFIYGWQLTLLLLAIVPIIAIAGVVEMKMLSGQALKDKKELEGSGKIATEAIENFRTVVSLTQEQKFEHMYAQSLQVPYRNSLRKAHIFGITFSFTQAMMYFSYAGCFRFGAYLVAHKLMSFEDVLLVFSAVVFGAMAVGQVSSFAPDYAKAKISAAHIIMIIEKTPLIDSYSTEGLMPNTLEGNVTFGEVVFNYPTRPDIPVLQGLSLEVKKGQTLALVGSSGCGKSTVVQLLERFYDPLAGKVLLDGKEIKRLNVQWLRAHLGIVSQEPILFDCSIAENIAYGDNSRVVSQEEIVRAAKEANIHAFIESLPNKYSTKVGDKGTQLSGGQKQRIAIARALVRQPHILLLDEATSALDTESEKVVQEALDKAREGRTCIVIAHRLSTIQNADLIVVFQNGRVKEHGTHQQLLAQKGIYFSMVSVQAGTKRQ
Procedure, shortened: (§2)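 Parental NIH-3T3 and MDR1-G185 cells were grown in DMEM with 10% iFBS. They were exposed to increasing DNM or VLB (up to 500 ng/mL) with or without compound at fixed 1, 3 or 10 μM. Growth was read by MTT, and IC50 came from a four-parameter logistic fit. Reversal index = IC50 without compound / IC50 with compound in MDR1 cells. Mean ± SD of two independent experiments in triplicate.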

[4] = molecular target: T1, ATP-dependent translocase ABCB1; assay: Inhibition of human MDR1 expressed in mouse NIH/3T3 cells assessed as reduction in daunomycin IC50 at 10 uM by MTT assay; assay type: cell-based; conditions: nih3t3, 10 µM; procedure, shortened: as §2
[5] = molecular target: T1, ATP-dependent translocase ABCB1; assay: Inhibition of human MDR1 expressed in mouse NIH/3T3 cells assessed as reduction in vinblastine IC50 at 1 uM by MTT assay; assay type: cell-based; conditions: nih3t3, 1 µM; procedure, shortened: as §2
[6] = molecular target: T1, ATP-dependent translocase ABCB1; assay: Inhibition of human MDR1 expressed in mouse NIH/3T3 cells assessed as reduction in vinblastine IC50 at 3 uM by MTT assay; assay type: cell-based; conditions: nih3t3, 3 µM; procedure, shortened: as §2
[7] = molecular target: T1, ATP-dependent translocase ABCB1; assay: Inhibition of human MDR1 expressed in mouse NIH/3T3 cells assessed as reduction in vinblastine IC50 at 10 uM by MTT assay; assay type: cell-based; conditions: nih3t3, 10 µM; procedure, shortened: as §2
[8] = molecular target: T1, ATP-dependent translocase ABCB1; assay: Inhibition of human MDR1 expressed in mouse NIH/3T3 cells assessed as inhibition of daunomycin efflux incubated for 30 mins by flow cytometry; assay type: cell-based, NIH3T3
Procedure, shortened: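 Ki for DNM efflux. MDR1-G185 NIH-3T3 cells were incubated 30 min at 37 °C with DNM (2 μM) and varying compound concentrations, then read by flow cytometry. Fluorescence was converted to % P-gp inhibition, normalized to cells treated with 5 mM sodium orthovanadate (100%). Ki was fitted from I = (Imax × S)/(Ki + S). Mean ± SD of three independent experiments in triplicate.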

[9] = Intrinsic cytotoxicity against mouse NIH/3T3 cells by MTT assay; assay type: cell-based, NIH3T3; procedure, shortened: as §1
[10] = Intrinsic cytotoxicity against mouse NIH/3T3 cells assessed as cell growth at 60 uM by MTT assay; assay type: cell-based, NIH3T3; conditions: read-out: Activity; procedure, shortened: as §1
[11] = molecular target: T1, ATP-dependent translocase ABCB1; assay: Inhibition of human MDR1 expressed in mouse NIH/3T3 cells assessed as reduction in daunomycin IC50 at 1 uM by MTT assay; assay type: cell-based; conditions: nih3t3, 1 µM
Procedure, shortened: as §2, with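 “fit.” for “fit. Reversal index = IC50 without compound / IC50 with compound in MDR1 cells.”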

[12] = molecular target: T1, ATP-dependent translocase ABCB1; assay: Potency index, ratio of daunomycin reversal index to compound reversal index for human MDR1 expressed in mouse NIH/3T3 cells at 1 uM; assay type: cell-based; conditions: nih/3t3, 1 µM
Procedure, shortened: (§3)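 Each RI comes from the MTT dose-response of DNM or VLB (up to 500 ng/mL), with or without modulator.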

[13] = molecular target: T1, ATP-dependent translocase ABCB1; assay: Potency index, ratio of vinblastine reversal index to compound reversal index for human MDR1 expressed in mouse NIH/3T3 cells at 1 uM; assay type: cell-based; conditions: nih/3t3, 1 µM; procedure, shortened: as §3
[14] = molecular target: T1, ATP-dependent translocase ABCB1; assay: Potency index, ratio of vinblastine reversal index to compound reversal index for human MDR1 expressed in mouse NIH/3T3 cells at 3 uM; assay type: cell-based; conditions: nih/3t3, 3 µM

fold change (FC) [3]	fold change (FC) [4]	fold change (FC) [5]	fold change (FC) [6]	fold change (FC) [7]	pKi [8]	fold change (FC) [11]	Ratio [12]	Ratio [13]	Ratio [14]	Compound	CC50 [1] [µM]	viability at 60 µM [2] [%]	CC50 [9] [µM]	viability at 60 µM [10] [%]
6.2	10.8	8.7	27.8	129.9						COc1ccc(CCN(C)CCCC(C#N)(c2ccc(OC)c(OC)c2)C(C)C)cc1OC (configuration not stated)	> 60	76.9		
4	9	3.7	8.8	20.6	5.76	2.3				CC(=O)O[C@H]1CC[C@](C)(O)[C@]23OC(C)(C)[C@H]([C@H](OC(=O)/C=C/c4ccccc4)[C@H](OC(=O)c4ccccc4)[C@]12C)[C@H]3OC(=O)c1cnccn1	> 60	86.2	> 60	66.3
19.5	24.9	27.4	36.1	90	6.72	15.8	3	3		CC(=O)O[C@H]1CC[C@](C)(O)[C@]23OC(C)(C)[C@H]([C@H](OC(=O)/C=C/c4ccccc4)[C@H](OC(=O)c4ccccc4)[C@]12C)[C@H]3OC(=O)CCC(=O)N(C(=O)NC1CCCCC1)C1CCCCC1	> 60	72.8	56.4	
11.5	12.4	19.1	69	110.9	6.27	10.8	3		2	CCC(=O)O[C@@H]1[C@H]2[C@H](OC(=O)/C=C/c3ccccc3)[C@H](OC(=O)c3ccccc3)[C@]3(C)[C@@H](OC(C)=O)CC[C@](C)(O)[C@@]13OC2(C)C	24.9		> 60	68.6
